High-throughput results deposited in PubChem BioAssay by several laboratories.
This is a sample that favours compounds with a hit; in the whole collection about 5.5% have one here.
KCC2 mod: KCC2 (human) Cl- transport modulation | Q9H2X9 | KCC2 cells, thallium flux FluoZin-2 fluorescence | B-score of Tl+ flux slope (higher = more flux/activation; lower = inhibition) at 10 µM | hit rate 2.2% among 190,000 | AID 1456;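 active = thallium flux slope and its plate-corrected score both differing from the plate sample mean at a set confidence after two filtering rounds, in either direction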;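 also: slope of fluorescence scaled to starting intensity during 10 to 20 s after thallium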
Target sequence (Q9H2X9 whole entry, looked up): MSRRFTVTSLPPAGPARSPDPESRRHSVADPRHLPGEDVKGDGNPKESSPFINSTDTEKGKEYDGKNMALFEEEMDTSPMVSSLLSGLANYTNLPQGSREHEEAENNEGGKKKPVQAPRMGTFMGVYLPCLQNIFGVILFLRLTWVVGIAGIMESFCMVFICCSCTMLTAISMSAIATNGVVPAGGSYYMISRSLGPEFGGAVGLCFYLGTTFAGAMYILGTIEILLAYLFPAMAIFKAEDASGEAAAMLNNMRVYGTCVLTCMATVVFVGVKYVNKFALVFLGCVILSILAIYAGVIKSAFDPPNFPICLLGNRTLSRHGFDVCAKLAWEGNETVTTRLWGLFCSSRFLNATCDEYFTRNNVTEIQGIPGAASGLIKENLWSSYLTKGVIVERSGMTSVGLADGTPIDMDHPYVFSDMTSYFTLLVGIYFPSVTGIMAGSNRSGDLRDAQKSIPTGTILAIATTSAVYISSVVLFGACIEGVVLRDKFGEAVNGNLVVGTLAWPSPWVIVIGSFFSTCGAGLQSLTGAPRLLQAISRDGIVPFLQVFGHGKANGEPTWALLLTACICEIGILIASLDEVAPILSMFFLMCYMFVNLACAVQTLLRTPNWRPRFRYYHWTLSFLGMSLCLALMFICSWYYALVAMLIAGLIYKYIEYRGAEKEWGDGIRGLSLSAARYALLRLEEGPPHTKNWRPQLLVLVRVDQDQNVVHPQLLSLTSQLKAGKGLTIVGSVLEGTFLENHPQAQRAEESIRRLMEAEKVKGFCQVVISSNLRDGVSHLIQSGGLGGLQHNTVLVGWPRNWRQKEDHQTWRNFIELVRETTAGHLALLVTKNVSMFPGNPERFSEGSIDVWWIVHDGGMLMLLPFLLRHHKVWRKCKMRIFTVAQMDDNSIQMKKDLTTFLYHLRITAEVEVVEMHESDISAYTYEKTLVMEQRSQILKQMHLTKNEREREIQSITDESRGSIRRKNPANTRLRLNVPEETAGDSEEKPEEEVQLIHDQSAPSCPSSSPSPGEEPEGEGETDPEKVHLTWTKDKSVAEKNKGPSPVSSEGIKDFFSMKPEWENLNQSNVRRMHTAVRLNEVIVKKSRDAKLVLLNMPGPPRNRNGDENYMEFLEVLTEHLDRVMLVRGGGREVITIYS
BB579 growth dn: yeast BB579 growth reduction in restrictive medium | S. cerevisiae BB579 growth, OD615, 48 h | inhibition, % at 10 µM | hit rate 0.51% among 140,000;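 active = inhibition above a set limit, 3 SD over the mean compound inhibition, cut at about 44% in these data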
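System: Saccharomyces cerevisiae DeaD strain BB579, replicative lifespan model yeast. Buffer or medium: restrictive glucose-based CSMM-D medium. Doses: one dose, 10 µM compound with 0.25% DMSO. Timing: 4 h preincubation and 48 h exposure at 30 °C. Detection: turbidity as optical density at 615 nm. Benchmarks: amphotericin B 10 µg/mL, positive.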
RAM network inh: inhibitors of the yeast RAM network | hit rate 1.8% among 190,000 | AID 868 | inhibition, % at 50 µM | S. cerevisiae dse1pr::URA3 reporter, 5-FOA growth OD615, 2 d; analog-sensitive cbk1-as2 kinase mutant strain;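 active = inhibition above a set limit, 3 SD over mean compound inhibition, cut at about 8.4% in these data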;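 also: inhibition rescues growth on 5-FOA so higher OD means more RAM inhibition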
Yeast lifespan up: yeast lifespan extension | S. cerevisiae growth with nicotinamide, OD615; deaD strain in restrictive glucose medium | inhibition of the nicotinamide effect, % at 10 µM | hit rate 0.68% among 130,000 | AID 775;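 active = inhibition above a set limit, placed 3 SD over the median of all compounds, cut at about 26% in these data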
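System: Modified budding yeast, DeaD strain | Buffer or medium: Restrictive glucose medium | Also added: 1.5 mM nicotinamide | Doses: 10 µM single point, 0.25% DMSO | Schedule: 48 h compound exposure at 30 °C, humidified | Detection: Absorbance at 615 nm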
WT yeast gro inh: growth inhibition of WT yeast, mitochondrial fusion screen; mitochondrial fusion phenotypic screen, WT strain; inhibition, % at 10 µM; hit rate 2.1% among 190,000; AID 1362; in the data active = inhibition above about 58%; tested in S. cerevisiae
Numbers stand for hits; n = inactive; x = no result shown.

SMILES	KCC2 mod	BB579 growth dn	RAM network inh	Yeast lifespan up	WT yeast gro inh
CC1(C)CC(=O)C(C=NCCN2CCN(C3CC(=O)N(c4ccc(Br)cc4)C3=O)CC2)=C(O)C1 (configuration not stated)	n	x	n	x	n
O=C(OCn1ncc(Br)c(Br)c1=O)c1ccccc1Cl	x	73	n	n	n
COc1ccccc1NC(=O)/C(C#N)=C/c1cc([N+](=O)[O-])ccc1N1CCCC1	n	n	n	n	n
O=C(COC(=O)/C=C/C(=O)OCC(=O)Nc1ccccc1F)Nc1ccccc1F	n	x	x	x	x
Cc1noc(C)c1COC(=O)c1cc(F)c(F)cc1Cl	n	n	n	n	n
Cc1nc2c(-c3ccc(F)cc3)c(C)nn2c(C)c1CCC(=O)N1CCC(Cc2ccccc2)CC1	n	n	n	n	65
CSc1ccc(/C=C(\C(=O)O)c2ccc(S(=O)(=O)N3CCCCC3)s2)cc1	n	n	10	n	n
Cc1cc(C)cc(OCCCOc2cccc3cccnc23)c1	n	n	n	n	66
O=C1CC(c2ccc(F)cc2)CC(O)=C1C=NCCN1CCN(C(=O)Nc2ccccc2)CC1 (configuration not stated)	n	n	n	90	n
CCN(CC)c1ccc(/C=C2/C(=O)ON=C2C)cc1	n	n	n	40	n
Cc1c(NC(=O)/C(C#N)=C/c2ccc(-c3ccccc3Cl)o2)c(=O)n(-c2ccccc2)n1C	n	n	n	n	n
O=C1NC(Nc2nccs2)(C(F)(F)F)C(=O)N1CCc1ccccc1 (configuration not stated)	-2.6	n	n	n	n
Cc1ccc(S(=O)(=O)NCCSCc2ccccc2)cc1	n	n	n	n	n
Cc1ccc(C(=O)CSc2nnc(COc3cccc(C)c3)o2)cc1	x	n	9.9	n	n
CC(C)C(=O)Nc1ccc(C(=O)NNC(=O)CCCOc2ccc(Cl)cc2Cl)cc1	x	n	n	n	79
Cc1ccc(C(C)C)c(OCc2ccc(C(=O)N/N=C/c3ccc(C(=O)O)cc3)cc2)c1	n	x	x	x	x
Cc1cc(N2CCN(C(=O)c3ccco3)CC2)n2ncc(-c3ccccc3)c2n1	n	98	n	n	93
O=C(CCCCn1c(=O)[nH]c2ccsc2c1=O)NCCc1ccccc1	n	x	n	x	n
COc1ccc(C2=NN(C(C#N)c3ccc(OC)c(OC)c3)C(c3ccccc3)C2)cc1 (configuration not stated)	n	n	8.5	n	n
CCN(CC(=O)NC(C)C)C(=O)[C@H](C)NC(=O)c1ccc(Br)cc1	n	x	n	x	n
Cc1cc(C(=O)CSc2nnc(Cc3ccccc3)o2)c(C)n1Cc1ccc2c(c1)OCO2	n	n	n	n	n
C/C(=N\NC(=O)c1cccnc1)c1c(O)cc(C)oc1=O	n	n	n	42	n
O=c1cc(O)c2c(=O)n(-c3ccccc3)c3c(c2o1)CCCCCC3	n	n	n	46.5	n
Cc1cccn2cc(CCNC(=O)c3cccs3)nc12	n	x	x	x	x
O=C1CN(C(=O)COC(=O)c2ccc[n+]([O-])c2)c2ccccc2N1	n	x	n	x	n
SMILES	KCC2 mod	BB579 growth dn	RAM network inh	Yeast lifespan up	WT yeast gro inh
C=CCNC(=S)N(Cc1ccccc1)Cc1ccccc1	n	x	n	x	n
CC1=NN(c2ccc([N+](=O)[O-])cc2)C(=O)/C1=C\N(C)C	n	n	n	n	65
Cc1cccc(C)c1OCCn1nc(C(=O)O)c2ccccc2c1=O	n	n	10	n	n
C=CCNC(=O)c1ccccc1NC(=O)c1ccc(Cl)c(S(=O)(=O)Nc2ccccc2)c1	x	n	n	n	n
COc1ccc(NC(=O)c2cc([N+](=O)[O-])ccc2O)cc1	-3.3	x	n	x	n
Cc1cc(NCCN2CCOCC2)n2ncc(-c3ccc(Cl)cc3)c2n1	4.8	x	x	x	x
COC(=O)/C(C#N)=C\c1c(OC)[nH]c2ccccc12	n	x	x	x	x
O=C(C[n+]1cc(-c2ccc(Cl)cc2)n2c1CCC2)Nc1nc(-c2ccc(F)cc2)cs1	n	x	x	x	x
O=C(COC(=O)c1cccc2ccccc12)NCCCc1ccccc1	n	n	11	n	n
O=C1CNC(=O)/C1=C/c1ccccc1	x	n	n	29	n
